The values below come from ChEMBL document CHEMBL1123504, “2,3-Dialkyl(dimethylamino)indoles: interaction with 5HT1, 5HT2, and rat stomach fundal serotonin receptors” (J Med Chem, 1986).

Experiment [1] deals with T1, Serotonin 1 (5-HT1) receptor (Rattus norvegicus, UniProt P28564+P30940+P19327+P28565). In words: Binding affinity towards 5-hydroxytryptamine 1 receptor in brain cortical membranes of rat. The class given is cell membranes. In outline:
(§1)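 Rat 5HT1 site: cortical membranes from 150-200-g male Wistar rats, preincubated in buffer to remove endogenous 5HT; […] per sample in 1 mL Tris buffer. [3H]-5HT at 2.3-2.6 nM; nonspecific binding with 10^-5 M 5HT. IC50 = 50% inhibition of specific binding, from 10 concentrations spanning 10^-9 to 10^-4 M.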

In experiment [2] the target is Serotonin 2 (5-HT2) receptor (Rattus norvegicus, UniProt P30994+P08909+P14842). In words: Binding affinity towards 5-hydroxytryptamine 2 receptor in rat brain cortical membranes. Type of experiment: cell membranes. In outline: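 5HT2 site, [3H]spiperone binding to cortical membranes of 150-200-g male Wistar rats, preincubated to deplete endogenous 5HT; […] per 1 mL Tris buffer. Nonspecific binding defined with 10^-6 M lysergic acid diethylamide. IC50 taken as 50% inhibition of specific binding, 10 concentrations from 10^-9 to 10^-4 M.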

The species named for experiment [3] is Rattus norvegicus. In words: Tested for cumulative contractile concentration -response curves for serotonin in the rat jugular vein.
The species entered for experiment [4] is Rattus norvegicus. In words: Tested for noncumulative contractile concentration -response curves for serotonin in the rat fundus. The class given is functional. In outline:
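Isolated rat stomach fundus strips, four per fundus, in 10 mL modified Krebs. Noncumulative serotonin curves, about 2 min contact per concentration, washout every 15-20 min, maximal contraction read. Antagonist or buffer for 1 h, then curve repeated; one antagonist concentration per tissue. KB = [B]/(dose ratio - 1) from ED50 shift, reported as -log KB.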

Experiment [5] has as its target T1, Serotonin 1 (5-HT1) receptor. In words: Tested for its binding affinity towards 5-hydroxytryptamine 1 receptor in rat. The procedure, abridged: as §1
For experiment [6], the species on record is Rattus norvegicus. The experiment is described as follows: Tested for cumulative contractile concentration -response curves for serotonin in the rat jugular vein.

In the case of `CCc1c(C)n(CC)c2ccc(N(C)C)cc12`, the IC50 in experiment [1] and in experiment [2] was over 1000 nM throughout. The figures for the “-Log KB” value in the experiment listed under Rattus norvegicus [3] and in the experiment filed under Rattus norvegicus [4] were 6.45 and 7.01, respectively.

With `CCc1c(C)n(C)c2ccc(N(C)C)cc12`, the IC50 in experiment [1] and in experiment [2] was over 1000 nM each time. Moreover, the “-Log KB” value in the experiment listed under Rattus norvegicus [3] was determined as 6.51; in the experiment listed under Rattus norvegicus [4] it was 7.32.

`CCc1c(C)n(C(=O)c2ccc(F)cc2)c2ccc(N(C)C)cc12`: the IC50 in experiment [2] and in experiment [5] was over 1000 nM throughout. For the same compound, in the experiment filed under Rattus norvegicus [4], the “-Log KB” value is under 5.

With `CCc1c(C)n(C(C)C)c2ccc(N(C)C)cc12`, the IC50 in experiment [1] and in experiment [2] was over 1000 nM each time. Also, the “-Log KB” value in the experiment listed under Rattus norvegicus [6] turned out to be 7.28; in the experiment filed under Rattus norvegicus [4] it was 7.

Regarding `CCc1c(C)[nH]c2ccc(N(C)C)cc12`, the IC50 in experiment [1] and in experiment [2] was over 1000 nM in each case. The figures for the “-Log KB” value in the experiment listed under Rattus norvegicus [3] and in the experiment listed under Rattus norvegicus [4] were 4.93 and 7.3, respectively.

For the compound `CCc1c(C)n(C)c2c(N(C)C)cccc12`, the 50% inhibitory concentration (IC50) in experiment [1] and in experiment [2] was over 1000 nM each time. In addition, in the experiment filed under Rattus norvegicus [4], the “-Log KB” value is given as under 5.5.

With `CCc1c(C)[nH]c2ccc(N(C)C)c(Cl)c12`, the IC50 in experiment [1] and in experiment [2] was over 1000 nM throughout. Also, the “-Log KB” value in the experiment filed under Rattus norvegicus [4] is given as 6.86.

On to `CCCn1c(C)c(CC)c2cc(N(C)C)ccc21`, for which the 50% inhibitory concentration (IC50) in experiment [1] and in experiment [2] was over 1000 nM throughout. Besides, in the experiment filed under Rattus norvegicus [4], the “-Log KB” value came out at 6.57.

For the compound `CCc1c(C)n(C)c2ccc(NC(=O)Nc3cccc(C(F)(F)F)c3)cc12`, the 50% inhibitory concentration (IC50) in experiment [1] and in experiment [2] was over 1000 nM in each case. The “-Log KB” value was found to be 5.18 in the experiment filed under Rattus norvegicus [3] and 7.16 in the experiment filed under Rattus norvegicus [4].

On to `CCc1c(C)c2cc(N(C)C)ccc2n1C`, for which the IC50 in experiment [1] and in experiment [2] was over 1000 nM in each case. The “-Log KB” value in the experiment listed under Rattus norvegicus [6] worked out at 6.48; in the experiment listed under Rattus norvegicus [4], 6.69.

With `Cc1c(C)n(C)c2ccc(N(C)C)cc12`, the half-maximal inhibitory concentration (IC50) in experiment [1] and in experiment [2] was over 1000 nM in each case. Moreover, the “-Log KB” value in the experiment filed under Rattus norvegicus [4] is listed as 6.71.
